Values after ≈ are worked out from the molar mass of the structure shown.
Key:
[1] = Cytotoxicity against human HepG2 cells assessed as reduction in cell viability incubated for 48 hrs by MTT assay; format: cell-based
Outline: (§1)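 RAW 264.7 macrophages and HepG2 cells were cultured in DMEM at 37 °C, 5% CO2. For the assay, 10⁵ cells/well were preincubated for 24 h, then exposed to compounds at […] for 48 h, in duplicate. MTT (5 mg/mL in PBS) was added for 2 h and absorbance read at 570 nm. Untreated wells served as the negative control. CC50 obtained by regression analysis.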

[2] = Cytotoxicity against mouse RAW264.7 cells assessed as reduction in cell viability incubated for 48 hrs by MTT assay; format: cell-based; outline: as §1
[3] = Selectivity index, ratio of CC50 for mouse RAW264.7 cells to MIC for antimycobacterial activity against Mycobacterium tuberculosis H37Rv ATCC 27294; format: toxicity; conditions: read-out: Selectivity Index
[4] = Cytotoxicity against African green monkey Vero cells assessed as reduction in cell viability measured after 5 days by MTT assay; format: cell-based; conditions: chlorocebus sabaeus, time 5 day
Outline: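 Vero cells in DMEM with 10% inactivated FBS, plated at 1×10⁴ cells/well 24 h before treatment. Compounds were applied at 800, 400, 200, 100 and 50 µM, with at most 0.8% DMSO, for 5 days at 37 °C. MTT (1 mg/mL) was added for 4 h, formazan solubilised in DMSO and OD570 read. CC50 is the concentration giving a 50% reduction in absorbance.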

[5] = Selectivity index, ratio of CC50 for human HepG2 cells to MIC for antimycobacterial activity against Mycobacterium tuberculosis H37Rv ATCC 27294; format: toxicity; conditions: read-out: Selectivity Index
[6] = system: Mycobacterium tuberculosis; test: Antimycobacterial activity against Mycobacterium tuberculosis H37Ra ATCC 25177 assessed as inhibition of bacterial growth incubated for 9 days by resazurin microtiter assay; format: functional; conditions: H37Ra ATCC 25177, 216 h, time 9 day
Outline: (§2)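 REMA broth microdilution in 7H9-S medium, run in duplicate. Test compounds were serially two-fold diluted on the plate from 64 to 0.5 µg/mL. Inoculum taken from fresh Löwenstein-Jensen culture, adjusted to McFarland no. 1 and diluted 1:20. Plates were sealed and incubated at 37 °C in normal atmosphere for 9 days, then resazurin was added. Rifampicin and ethambutol served as standards. MIC reported in µg/mL.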

[7] = system: Mycobacterium tuberculosis; test: Antimycobacterial activity against Mycobacterium tuberculosis H37Rv ATCC 27294 assessed as inhibition of bacterial growth incubated for 9 days by resazurin microtiter assay; format: functional; conditions: H37Rv ATCC 27294, 216 h, time 9 day; outline: as §2
HCT-116 = test: Cytotoxicity against human HCT-116 cells assessed as inhibition of cell proliferation at 25 uM incubated for 72 hrs by MTT assay relative to control; format: functional; set-up: scale not given: the % may be the effect or the level left
Outline: (§3)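 Tumor lines from NCI. PC-3, HCT-116 and NCIH-460 were grown in RPMI 1640; SKMEL-103 and AGP-01 in DMEM; all with 10% FBS at 37 °C, 5% CO2. Seeding was 0.3×10⁶ cells/mL for SKMEL-103 and AGP-01, 0.1×10⁶ for PC-3 and NCIH-460, and 0.7×10⁵ for HCT-116. Cells were exposed to compound at 25 µM for 72 h. Cells were centrifuged, 1% MTT added for 3 h, formazan dissolved in DMSO and read at 570 nm.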

PC-3 = test: Cytotoxicity against human PC-3 cells assessed as inhibition of cell proliferation at 25 uM incubated for 72 hrs by MTT assay relative to control; format: functional; set-up: scale not given: the % may be the effect or the level left; outline: as §3
NCI-H460 [8] = test: Cytotoxicity against human NCI-H460 cells assessed as inhibition of cell proliferation at 25 uM incubated for 72 hrs by MTT assay relative to control; format: functional; set-up: scale not given: the % may be the effect or the level left; outline: as §3
SK-MEL-103 = test: Cytotoxicity against human SK-MEL-103 cells assessed as inhibition of cell proliferation at 25 uM incubated for 72 hrs by MTT assay relative to control; format: functional; set-up: scale not given: the % may be the effect or the level left; outline: as §3
[9] = Cytotoxicity against human AGP01 cells assessed as inhibition of cell proliferation at 25 uM incubated for 72 hrs by MTT assay relative to control; format: functional; set-up: scale not given: the % may be the effect or the level left; outline: as §3
NCI-H460 [10] = test: Antiproliferative activity against human NCI-H460 cells assessed as inhibition of cell growth incubated for 72 hrs by MTT assay; format: functional, cell-based; conditions: NCI-H460, 72 h
Outline: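 NCIH-460 cells in RPMI 1640 with 10% FBS at 0.1×10⁶ cells/mL, treated for 72 h at 37 °C, 5% CO2. MTT read-out: 1% MTT for 3 h, formazan dissolved in DMSO, absorbance at 570 nm. IC50 derived from absorbances by nonlinear regression.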

[11] = system: Mycobacterium tuberculosis; test: Antimycobacterial activity against Mycobacterium tuberculosis H37Rv ATCC 27294 assessed as inhibition of bacterial growth by agar dilution method; format: functional
[12] = system: Mycobacterium tuberculosis; test: Antitubercular activity against Mycobacterium tuberculosis H37Rv; format: functional

## CC(=O)OC[C@H]1O[C@H](OC[C@@H](Cn2cc(CN(c3nc(-c4ccc(C(F)(F)F)cc4)no3)C3CCCCC3)nn2)OC(C)=O)C=C[C@@H]1OC(C)=O
[1]
  CC50 at 48 h: 81.4 µg/mL (≈ 113 µM)
[2]
  CC50 at 48 h: 64.1 µg/mL (≈ 89 µM)
[3]
  selectivity ratio: < 1
[4]
  CC50 at 120 h: 706 µM
[5]
  selectivity ratio: 1.67
[6]
  MIC: ≥ 64 µg/mL
[7]
  MIC: ≥ 64 µg/mL

## CC(=O)OC[C@H]1O[C@H](OC[C@@H](Cn2cc(CN(c3nc(-c4cccc(C)c4)no3)C3CCCCC3)nn2)OC(C)=O)C=C[C@@H]1OC(C)=O
[1]
  CC50 at 48 h: 39.2 µg/mL (≈ 58.8 µM)
[2]
  CC50 at 48 h: 46.4 µg/mL (≈ 69.6 µM)
[3]
  selectivity ratio: < 0.72
HCT-116
  Activity: 69.5%
PC-3
  Activity: 9.2%
NCI-H460 [8]
  Activity: 26.1%
SK-MEL-103
  Activity: 69%
[5]
  selectivity ratio: < 0.61
[9]
  Activity: 38.9%
[6]
  MIC: ≥ 64 µg/mL
[7]
  MIC: ≥ 64 µg/mL

## COc1ccc(-c2noc(N(Cc3cn(C[C@H](CO[C@@H]4C=C[C@H](OC(C)=O)[C@@H](COC(C)=O)O4)OC(C)=O)nn3)C3CCCCC3)n2)cc1
[1]
  CC50 at 48 h: 141 µg/mL (≈ 207 µM)
[2]
  CC50 at 48 h: 86.3 µg/mL (≈ 126 µM)
[3]
  selectivity ratio: 2.7
HCT-116
  Activity: 24.2%
[4]
  CC50 at 120 h: 575 µM
PC-3
  Activity: 21.6%
NCI-H460 [8]
  Activity: 24.2%
SK-MEL-103
  Activity: 29.8%
[5]
  selectivity ratio: 4.41
[9]
  Activity: 59.2%
[6]
  MIC: 16 µg/mL (≈ 23.4 µM)
[7]
  MIC: 32 µg/mL (≈ 46.9 µM)

## CC(=O)OC[C@H]1O[C@H](OC[C@@H](Cn2cc(CN(c3nc(-c4ccc(C)cc4)no3)C3CCCCC3)nn2)OC(C)=O)C=C[C@@H]1OC(C)=O
[1]
  CC50 at 48 h: 36.8 µg/mL (≈ 55.2 µM)
[2]
  CC50 at 48 h: 45.3 µg/mL (≈ 68 µM)
[3]
  selectivity ratio: 2.83
[4]
  CC50 at 120 h: 498 µM
[5]
  selectivity ratio: 2.3
[6]
  MIC: 8 µg/mL (≈ 12 µM)
[7]
  MIC: 16 µg/mL (≈ 24 µM)

## C#CCN(c1nc(-c2ccc(OC)cc2)no1)C1CCCCC1
[1]
  CC50 at 48 h: 72.5 µg/mL (≈ 233 µM)
[2]
  CC50 at 48 h: 28 µg/mL (≈ 89.8 µM)
[3]
  selectivity ratio: 0.46
HCT-116
  Activity: 40.7%
PC-3
  Activity: 23.7%
NCI-H460 [8]
  Activity: 69.1%
NCI-H460 [10]
  IC50: 1 µg/mL (≈ 3.21 µM)
SK-MEL-103
  Activity: 37.3%
[5]
  selectivity ratio: 1.13
[9]
  Activity: 57.3%
[6]
  MIC: ≥ 64 µg/mL
[7]
  MIC: 64 µg/mL (≈ 206 µM)

## CCCCCc1ccc(-c2cn(CC(O)COc3cccc4c3OCC3(CCCCC3)C4=O)nn2)cc1 (stereo not given)
[11]
  MIC: 0.78 µg/mL (≈ 1.55 µM)

## C#CCN(c1nc(-c2ccc(F)cc2)no1)C1CCCCC1
[1]
  CC50 at 48 h: 41.1 µg/mL (≈ 137 µM)
[2]
  CC50 at 48 h: 20.9 µg/mL (≈ 69.9 µM)
[3]
  selectivity ratio: 0.32
HCT-116
  Activity: 44.9%
PC-3
  Activity: 25.4%
NCI-H460 [8]
  Activity: 50.5%
NCI-H460 [10]
  IC50: 1.16 µg/mL (≈ 3.88 µM)
SK-MEL-103
  Activity: 47.3%
[5]
  selectivity ratio: 0.64
[9]
  Activity: 50.4%
[6]
  MIC: 64 µg/mL (≈ 214 µM)
[7]
  MIC: 64 µg/mL (≈ 214 µM)

## CC(C)c1ccc(-c2nc(CN3CCN(c4ccnc5c(-c6cccnc6)cccc45)CC3)no2)cc1
[12]
  MIC: 0.25 µg/mL (≈ 0.51 µM)

## CC(=O)OC[C@H]1O[C@H](OC[C@@H](Cn2cc(CN(c3nc(-c4ccc(F)cc4)no3)C3CCCCC3)nn2)OC(C)=O)C=C[C@@H]1OC(C)=O
[1]
  CC50 at 48 h: 28.8 µg/mL (≈ 42.9 µM)
[2]
  CC50 at 48 h: 31.5 µg/mL (≈ 46.9 µM)
[3]
  selectivity ratio: < 0.49
HCT-116
  Activity: 44.9%
PC-3
  Activity: 7.1%
NCI-H460 [8]
  Activity: 17.7%
SK-MEL-103
  Activity: 20.7%
[5]
  selectivity ratio: < 0.45
[9]
  Activity: 69.4%
[6]
  MIC: ≥ 64 µg/mL
[7]
  MIC: ≥ 64 µg/mL

## C#CCN(c1nc(-c2cccc([N+](=O)[O-])c2)no1)C1CCCCC1
[1]
  CC50 at 48 h: 45.5 µg/mL (≈ 139 µM)
[2]
  CC50 at 48 h: 34.2 µg/mL (≈ 105 µM)
[3]
  selectivity ratio: < 0.53
HCT-116
  Activity: 24.8%
PC-3
  Activity: 7.2%
NCI-H460 [8]
  Activity: 5.8%
SK-MEL-103
  Activity: 44.4%
[5]
  selectivity ratio: < 0.71
[9]
  Activity: 46%
[6]
  MIC: ≥ 64 µg/mL
[7]
  MIC: ≥ 64 µg/mL

## C#CCOc1ccc(-c2noc(NC3CCCCC3)n2)cc1
[1]
  CC50 at 48 h: 119 µg/mL (≈ 399 µM)
[2]
  CC50 at 48 h: 38.3 µg/mL (≈ 129 µM)
[3]
  selectivity ratio: 1.29
HCT-116
  Activity: 43.3%
PC-3
  Activity: 64.2%
NCI-H460 [8]
  Activity: 75.7%
NCI-H460 [10]
  IC50: 5.3 µg/mL (≈ 17.8 µM)
SK-MEL-103
  Activity: 62.8%
[5]
  selectivity ratio: 3.7
[9]
  Activity: 2.6%
[6]
  MIC: 32 µg/mL (≈ 108 µM)
[7]
  MIC: 32 µg/mL (≈ 108 µM)

## CC(=O)OC[C@H]1O[C@H](OC[C@@H](Cn2cc(CN(c3nc(-c4ccccc4)no3)C3CCCCC3)nn2)OC(C)=O)C=C[C@@H]1OC(C)=O
[1]
  CC50 at 48 h: 19.9 µg/mL (≈ 30.5 µM)
[2]
  CC50 at 48 h: 28.6 µg/mL (≈ 43.8 µM)
[3]
  selectivity ratio: 1.78
[4]
  CC50 at 120 h: 607 µM
[5]
  selectivity ratio: 1.24
[6]
  MIC: 16 µg/mL (≈ 24.5 µM)
[7]
  MIC: 16 µg/mL (≈ 24.5 µM)

## COc1cccc2c1C(=O)c1c(O)c3c(c(O)c1C2=O)C[C@@](O)(C(=O)CO)C[C@@H]3O[C@H]1C[C@H](N)[C@H](O)[C@H](C)O1 [DOXORUBICIN]
NCI-H460 [10]
  IC50: 0.08 µg/mL (≈ 0.147 µM)

Source: ChEMBL document CHEMBL4842319, “Synthesis of alkynylated 1,2,4-oxadiazole/1,2,3-1H-triazole glycoconjugates: Discovering new compounds for use in chemotherapy against lung carcinoma and Mycobacterium tuberculosis” (Eur J Med Chem, 2021)
